This is an account of results in ChEMBL document CHEMBL5678817, “FTBMT, a Novel and Selective GPR52 Agonist, Demonstrates Antipsychotic-Like and Procognitive Effects in Rodents, Revealing a Potential Therapeutic Agent for Schizophrenia” (J Pharmacol Exp Ther, 2017).

The structures appear in SMILES notation. The source made the active and inactive calls. No cut-off for these calls is given here.

A word on the inhibition: it is the relative decrease from the control value, in per cent.

The subject of assay [1] is Mus musculus. In words: Antipsychotic activity in methamphetamine-induced hyperactivity in ICR mouse assessed as minimum effective dose administered orally. Format: functional. Conditions: route po, read-out: MED.
The target in assay [2] is G-protein coupled receptor 52 (Homo sapiens, UniProt Q9Y2T5). In words: Agonist activity at human GPR52 expressed in CHO cells assessed as increase in intracellular cAMP level upto 10 uM incubated for 30 mins by Alphascreen assay. Format: functional, cell-based. The procedure, abridged:
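CHO cells stably expressing human, mouse or rat GPR52, plus naïve CHO cells, at 10,000 cells/well. Stimulated in cAMP assay buffer for 30 min at 37 °C. Intracellular cAMP read by AlphaScreen.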
(In general: cAMP levels reflect the balance of adenylyl cyclase and phosphodiesterase activity.)

The target in assay [3] is Cholinesterase (Homo sapiens) (UniProt P06276). In words: Inhibition of Choline esterase (unknown origin) at 10 uM relative to control. The procedure, abridged:
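Enzyme assay run by an outside lab as part of a 98-target screen of receptors, ion channels and enzymes. Single test concentration of 10 μM; read-out is percent inhibition of enzyme activity versus control, with negative values meaning activation.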

The target in assay [4] is Prostaglandin G/H synthase 1 (Homo sapiens) (UniProt P23219). In words: Inhibition of COX-1 (unknown origin) at 10 uM relative to control. Summed up: (§1)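 Single-point screen at 10 μM across receptor, ion channel and enzyme binding or activity assays. Expressed as percent inhibition versus control; negative values denote stimulation.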
Assay [5] concerns the target Phosphodiesterase 6 (Homo sapiens) (UniProt Q13956+P18545+P35913+O43924+P16499+P51160). In words: Inhibition of PDE6 (unknown origin) at 10 uM relative to control. Format: protein assay. Summed up: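 Enzyme activity assays from the same 98-target biochemical panel. Single test concentration of 10 µM. Read-out is % inhibition of enzyme activity relative to control; negative percentages indicate activation of the enzyme.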

The target in assay [6] is 3-oxo-5-alpha-steroid 4-dehydrogenase 1 (Homo sapiens) (UniProt P18405). In words: Inhibition of Steroid 5alpha-reductase 1 (unknown origin) at 10 uM relative to control. The procedure, abridged: (§2)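 Binding and enzyme panel run by an outside contractor against receptors, ion channels and enzymes. Each assay used a single 10 μM test concentration, and results are expressed as percent inhibition. A negative value means stimulation of receptor activity or activation of enzyme activity.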

The target in assay [7] is Cholecystokinin receptor type A (Homo sapiens) (UniProt P32238). In words: Inhibition of CCK1 receptor (unknown origin) at 10 uM relative to control. The procedure, abridged: as §1
The target in assay [8] is Thromboxane A2 receptor (Homo sapiens) (UniProt P21731). In words: Inhibition of Thromboxane A2 receptor (unknown origin) at 10 uM relative to control. Summed up: as §2
For a further assay, the species on record is Homo sapiens. In words: Inhibition of Sigma receptor (unknown origin) at 10 uM relative to control. The procedure, abridged: (§3)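 Part of a 98-target external biochemical selectivity panel that used radioligand/receptor binding-type assays. Compound tested once at 10 µM. Results are reported as % inhibition versus control; negative values mean stimulation of receptor activity.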

The target in assay [9] is Sodium-dependent serotonin transporter (Homo sapiens) (UniProt P31645). In words: Inhibition of SERT receptor (unknown origin) at 10 uM relative to control. Summed up:
as §3

Assay [10] has as its target GABA-A receptor; anion channel (Homo sapiens) (UniProt P14867+P47870+P18507+P28472+P48169+Q99928+Q9UN88+P34903+O00591+O14764+Q8N1C3+P18505+P78334+P47869+P31644+Q16445). In words: Inhibition of GABA receptor (unknown origin) at 10 uM relative to control. Format: protein-complex assay. Summed up:
as §3

Assay [11] concerns Mus musculus. In words: Antipsychotic activity in C57BL/6N mouse assessed as increase in c-fos mRNA expression at 3 to 100 mg/kg, po measured for 1 hr by qPCR analysis. Format: functional, organism-based. To be noted: dose 3-100 mg/kg. The procedure, abridged:
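Mice dosed orally at 3–100 mg/kg or vehicle. Tissues taken 1 h post-dose, NAc shell and striatum dissected, frozen on dry ice. IEG mRNA quantified by qPCR (absolute or ΔΔCt); n = 5–6; mean ± SEM.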
A general note: In qPCR the cycle at which signal appears reflects the starting amount.

The subject of assay [12] is Mus musculus. In words: Antipsychotic activity in C57BL/6N mouse assessed as increase in c-fos positive cells in frontal cortex at 30 mg/kg, po measured for 2 hrs by immunohistochemistry analysis. Format: functional, organism-based.
Assay [13] relates to Mus musculus. In words: Pro-cognitive activity in C57BL/6N mouse assessed as increase in Arc gene expression in hippocampus at 3 to 30 mg/kg, po […]. To be noted: dose 3-30 mg/kg. Format: functional, organism-based.

Sequence of Cholinesterase (Homo sapiens) (P06276 whole entry): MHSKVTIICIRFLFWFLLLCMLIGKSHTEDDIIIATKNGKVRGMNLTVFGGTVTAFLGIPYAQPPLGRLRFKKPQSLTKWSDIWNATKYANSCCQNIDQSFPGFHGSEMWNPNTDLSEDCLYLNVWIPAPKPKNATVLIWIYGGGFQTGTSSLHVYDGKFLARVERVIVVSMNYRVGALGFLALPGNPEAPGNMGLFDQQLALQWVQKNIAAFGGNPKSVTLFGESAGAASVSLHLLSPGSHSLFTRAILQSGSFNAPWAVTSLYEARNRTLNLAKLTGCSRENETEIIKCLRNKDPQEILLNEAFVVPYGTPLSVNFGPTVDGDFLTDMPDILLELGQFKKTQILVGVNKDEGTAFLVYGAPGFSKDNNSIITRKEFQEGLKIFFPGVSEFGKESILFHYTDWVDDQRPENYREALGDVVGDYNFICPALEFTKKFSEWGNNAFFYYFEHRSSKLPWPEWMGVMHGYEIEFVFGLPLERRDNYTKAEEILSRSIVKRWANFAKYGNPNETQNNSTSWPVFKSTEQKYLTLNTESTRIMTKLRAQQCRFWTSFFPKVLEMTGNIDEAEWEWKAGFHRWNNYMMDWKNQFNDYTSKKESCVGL
Sequence of G-protein coupled receptor 52 (Q9Y2T5 whole entry): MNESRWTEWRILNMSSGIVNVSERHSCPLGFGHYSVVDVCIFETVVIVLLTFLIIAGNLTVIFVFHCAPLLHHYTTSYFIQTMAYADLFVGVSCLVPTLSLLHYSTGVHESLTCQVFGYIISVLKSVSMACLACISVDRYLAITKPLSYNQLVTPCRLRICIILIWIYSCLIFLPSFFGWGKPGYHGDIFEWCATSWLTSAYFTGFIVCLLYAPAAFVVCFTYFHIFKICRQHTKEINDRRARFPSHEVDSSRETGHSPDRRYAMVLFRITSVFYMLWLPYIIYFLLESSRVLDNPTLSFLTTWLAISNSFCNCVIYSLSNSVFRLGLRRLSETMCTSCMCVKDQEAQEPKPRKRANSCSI
Sequence of Sodium-dependent serotonin transporter (Homo sapiens) (P31645 whole entry, looked up): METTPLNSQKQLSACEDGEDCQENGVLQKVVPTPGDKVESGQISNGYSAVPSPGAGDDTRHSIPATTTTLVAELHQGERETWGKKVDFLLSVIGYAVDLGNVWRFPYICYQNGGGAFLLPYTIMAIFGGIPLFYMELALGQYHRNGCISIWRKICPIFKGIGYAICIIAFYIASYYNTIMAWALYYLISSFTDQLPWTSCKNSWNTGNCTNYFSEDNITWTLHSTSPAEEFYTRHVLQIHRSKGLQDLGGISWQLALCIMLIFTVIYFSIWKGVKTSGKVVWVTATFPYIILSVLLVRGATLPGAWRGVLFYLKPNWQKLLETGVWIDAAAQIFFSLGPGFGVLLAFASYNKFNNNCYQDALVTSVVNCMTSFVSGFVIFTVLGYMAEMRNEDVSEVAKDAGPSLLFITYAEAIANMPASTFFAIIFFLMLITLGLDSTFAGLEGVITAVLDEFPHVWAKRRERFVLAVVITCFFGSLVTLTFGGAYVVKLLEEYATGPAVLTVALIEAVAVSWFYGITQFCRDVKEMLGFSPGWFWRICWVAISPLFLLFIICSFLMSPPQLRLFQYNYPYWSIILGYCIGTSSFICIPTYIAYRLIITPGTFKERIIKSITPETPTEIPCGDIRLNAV
Sequence of 3-oxo-5-alpha-steroid 4-dehydrogenase 1 (Homo sapiens) (P18405 whole entry): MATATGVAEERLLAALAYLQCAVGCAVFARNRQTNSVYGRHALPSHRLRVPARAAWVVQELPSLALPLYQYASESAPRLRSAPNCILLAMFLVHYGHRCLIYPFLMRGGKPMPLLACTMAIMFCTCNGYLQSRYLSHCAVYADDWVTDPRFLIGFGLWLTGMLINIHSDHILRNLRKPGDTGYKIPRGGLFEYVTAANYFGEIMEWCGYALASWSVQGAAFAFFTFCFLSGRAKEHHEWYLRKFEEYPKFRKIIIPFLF
Sequence of Thromboxane A2 receptor (Homo sapiens) (P21731 whole entry): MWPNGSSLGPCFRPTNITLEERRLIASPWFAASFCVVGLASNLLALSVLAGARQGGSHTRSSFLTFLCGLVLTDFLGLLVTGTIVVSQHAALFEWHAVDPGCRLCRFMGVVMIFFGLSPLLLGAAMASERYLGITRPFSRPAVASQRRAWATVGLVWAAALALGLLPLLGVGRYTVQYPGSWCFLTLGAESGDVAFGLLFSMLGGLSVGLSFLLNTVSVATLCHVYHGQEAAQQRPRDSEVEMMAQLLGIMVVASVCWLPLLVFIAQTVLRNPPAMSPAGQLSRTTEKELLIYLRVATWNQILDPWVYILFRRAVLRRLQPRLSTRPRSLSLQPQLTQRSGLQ
Sequence of Cholecystokinin receptor type A (Homo sapiens) (P32238 whole entry): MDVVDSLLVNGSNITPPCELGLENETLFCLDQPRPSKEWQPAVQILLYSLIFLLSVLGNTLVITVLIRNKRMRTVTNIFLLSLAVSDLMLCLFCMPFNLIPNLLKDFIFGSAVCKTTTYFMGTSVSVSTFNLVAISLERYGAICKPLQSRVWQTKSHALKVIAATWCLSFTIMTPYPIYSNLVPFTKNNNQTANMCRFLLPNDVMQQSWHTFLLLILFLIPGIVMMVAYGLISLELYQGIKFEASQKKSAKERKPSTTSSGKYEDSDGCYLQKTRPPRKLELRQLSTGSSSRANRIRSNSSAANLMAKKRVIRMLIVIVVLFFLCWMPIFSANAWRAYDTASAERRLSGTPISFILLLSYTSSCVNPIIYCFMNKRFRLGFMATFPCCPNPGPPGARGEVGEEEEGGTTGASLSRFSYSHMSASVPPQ
Sequence of Prostaglandin G/H synthase 1 (Homo sapiens) (P23219 whole entry): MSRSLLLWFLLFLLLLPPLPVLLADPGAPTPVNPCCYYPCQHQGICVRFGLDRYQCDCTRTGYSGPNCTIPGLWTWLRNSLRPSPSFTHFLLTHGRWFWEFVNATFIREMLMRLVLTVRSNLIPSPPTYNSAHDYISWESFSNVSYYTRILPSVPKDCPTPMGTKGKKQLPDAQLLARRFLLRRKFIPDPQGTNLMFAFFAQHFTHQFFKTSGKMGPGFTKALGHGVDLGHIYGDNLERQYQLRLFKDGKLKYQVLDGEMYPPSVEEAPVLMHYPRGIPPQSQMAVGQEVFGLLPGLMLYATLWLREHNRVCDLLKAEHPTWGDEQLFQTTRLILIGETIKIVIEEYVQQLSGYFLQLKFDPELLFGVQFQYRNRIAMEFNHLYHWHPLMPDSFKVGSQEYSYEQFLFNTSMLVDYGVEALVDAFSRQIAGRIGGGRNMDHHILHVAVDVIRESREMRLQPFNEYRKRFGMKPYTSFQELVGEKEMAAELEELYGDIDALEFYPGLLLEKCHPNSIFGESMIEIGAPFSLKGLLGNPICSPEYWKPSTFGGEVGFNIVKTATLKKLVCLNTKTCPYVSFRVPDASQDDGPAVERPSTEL

With `Cc1cc(-n2nc(Cc3cc(F)cc(C(F)(F)F)c3)nc2C)ccc1C(N)=O` [TP-024], in the assay on Mus musculus [1], the minimal effective dose was determined as 10 mg/kg. In [2], the result was inactive. In addition, the inhibition is 18% in assay [3]; -1% in [4]; 17% in [5]; 0% in assay [6]; 6% in [7]; -6% in assay [8]. Further, the inhibition was 28% in the assay filed under Homo sapiens, 8% in [9] and 2% in assay [10]. For the same compound, the result in the assay with Mus musculus [11], in the assay on Mus musculus [12] and with Mus musculus [13] was Active.
